The structures appear in SMILES notation.

One series deals with Acetylcholinesterase (Homo sapiens, UniProt P22303). Description: Inhibition of acetylcholine esterase. In a few lines: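 Acetylcholinesterase activity measured with acetylthiocholine substrate. Inhibitor at six concentrations in 5-fold steps from a maximum of 100 µM, duplicate measurements averaged. IC50 from variable-slope sigmoidal dose-response fit.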
The next series concerns the target Cholinesterase (Homo sapiens, UniProt P06276). The series is described as follows: Inhibition of butyrylcholine esterase.
Series [1] in a line: Cmax in Sprague-Dawley rat at 0.5 mg/kg, iv and 1 mg/kg, po. Type of series: ADME, organism-based. To be noted: in vivo. In a few lines: (§1)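 Male Sprague-Dawley rats, 12 weeks old, dosed by oral gavage and i.v. in 10% hydroxypropyl cyclodextrin in phosphate buffer pH 7.0, with one rat per time point. Plasma was diluted 1:1 in 10% methanol, centrifuged and quantified by turbulent-flow chromatography–tandem MS against plasma calibration curves (10-3000 ng/mL).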

The nature of series [2]: Oral bioavailability in Sprague-Dawley rat at 1 mg/kg, po. To be noted: in vivo. Type of series: ADME, organism-based. The method, boiled down: as §1
The target of the next series is T1, Hormone-sensitive lipase (Homo sapiens, UniProt Q05469).
T1 sequence (Q05469 whole entry): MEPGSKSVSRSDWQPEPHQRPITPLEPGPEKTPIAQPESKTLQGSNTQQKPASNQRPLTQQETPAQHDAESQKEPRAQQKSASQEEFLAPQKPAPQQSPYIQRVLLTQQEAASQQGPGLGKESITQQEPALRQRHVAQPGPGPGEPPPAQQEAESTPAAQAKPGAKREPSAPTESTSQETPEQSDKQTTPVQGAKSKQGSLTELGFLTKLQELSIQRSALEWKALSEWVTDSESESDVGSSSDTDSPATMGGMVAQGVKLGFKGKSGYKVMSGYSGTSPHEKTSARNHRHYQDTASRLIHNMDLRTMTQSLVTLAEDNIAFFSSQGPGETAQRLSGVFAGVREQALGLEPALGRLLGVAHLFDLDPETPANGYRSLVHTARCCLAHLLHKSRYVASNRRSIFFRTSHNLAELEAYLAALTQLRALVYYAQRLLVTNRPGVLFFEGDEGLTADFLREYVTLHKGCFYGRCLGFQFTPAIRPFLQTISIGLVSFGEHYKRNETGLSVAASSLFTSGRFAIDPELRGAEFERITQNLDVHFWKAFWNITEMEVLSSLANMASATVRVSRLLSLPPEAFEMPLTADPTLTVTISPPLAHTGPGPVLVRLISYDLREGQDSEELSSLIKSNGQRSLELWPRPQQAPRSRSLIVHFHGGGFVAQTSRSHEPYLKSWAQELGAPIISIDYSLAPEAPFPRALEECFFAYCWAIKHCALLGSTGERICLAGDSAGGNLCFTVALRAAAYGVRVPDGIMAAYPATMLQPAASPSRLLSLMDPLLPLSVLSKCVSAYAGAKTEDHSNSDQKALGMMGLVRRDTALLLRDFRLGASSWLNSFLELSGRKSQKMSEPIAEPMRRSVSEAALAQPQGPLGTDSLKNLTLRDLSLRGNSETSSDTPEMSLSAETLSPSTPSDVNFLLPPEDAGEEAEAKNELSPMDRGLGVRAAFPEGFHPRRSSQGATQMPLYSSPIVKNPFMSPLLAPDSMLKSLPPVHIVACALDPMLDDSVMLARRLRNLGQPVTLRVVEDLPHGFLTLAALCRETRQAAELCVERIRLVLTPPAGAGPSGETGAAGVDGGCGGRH
The series is described as follows: Inhibition of recombinant human hormone-sensitive lipase.

Series [3] can be described thus: Oral bioavailability in Sprague-Dawley rat at 2.2 mg/kg, po. Type of series: ADME, organism-based. The settings on record: in vivo. The method, boiled down:
(§2)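 Rat PK study, one rat per time point. Dosed i.v. and p.o. by gavage in 10% hydroxypropyl cyclodextrin in phosphate buffer pH 7.0; one compound was given in 20% Tween 80 plus 5% glucose in phosphate buffer pH 7.0. Plasma was diluted 1:1 with 10% methanol and centrifuged, then quantified by turbulent-flow chromatography–MS/MS against plasma calibration curves spanning 10-3000 ng/mL.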

Series [4] can be described thus: Clearance in Sprague-Dawley rat at 1.1 mg/kg, iv and 2.2 mg/kg, po. Type of series: ADME, organism-based. To be noted: in vivo. In a few lines: as §2

Chain of Cholinesterase (P06276 whole entry): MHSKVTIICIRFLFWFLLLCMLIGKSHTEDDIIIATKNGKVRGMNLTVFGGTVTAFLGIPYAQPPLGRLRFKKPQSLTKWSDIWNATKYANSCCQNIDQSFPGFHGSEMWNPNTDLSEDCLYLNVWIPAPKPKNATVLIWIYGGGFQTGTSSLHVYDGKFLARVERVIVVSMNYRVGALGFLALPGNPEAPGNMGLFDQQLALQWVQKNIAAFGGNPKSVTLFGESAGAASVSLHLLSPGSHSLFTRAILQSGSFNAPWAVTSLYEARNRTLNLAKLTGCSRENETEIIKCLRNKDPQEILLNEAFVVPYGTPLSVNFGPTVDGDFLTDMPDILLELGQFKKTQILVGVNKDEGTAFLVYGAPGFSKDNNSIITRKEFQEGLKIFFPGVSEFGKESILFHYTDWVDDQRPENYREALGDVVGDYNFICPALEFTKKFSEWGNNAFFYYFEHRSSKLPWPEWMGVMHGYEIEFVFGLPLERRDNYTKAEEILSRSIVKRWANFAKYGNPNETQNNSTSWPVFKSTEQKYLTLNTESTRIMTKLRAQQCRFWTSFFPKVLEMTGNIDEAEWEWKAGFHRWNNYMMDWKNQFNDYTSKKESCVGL
Chain of Acetylcholinesterase (P22303 whole entry): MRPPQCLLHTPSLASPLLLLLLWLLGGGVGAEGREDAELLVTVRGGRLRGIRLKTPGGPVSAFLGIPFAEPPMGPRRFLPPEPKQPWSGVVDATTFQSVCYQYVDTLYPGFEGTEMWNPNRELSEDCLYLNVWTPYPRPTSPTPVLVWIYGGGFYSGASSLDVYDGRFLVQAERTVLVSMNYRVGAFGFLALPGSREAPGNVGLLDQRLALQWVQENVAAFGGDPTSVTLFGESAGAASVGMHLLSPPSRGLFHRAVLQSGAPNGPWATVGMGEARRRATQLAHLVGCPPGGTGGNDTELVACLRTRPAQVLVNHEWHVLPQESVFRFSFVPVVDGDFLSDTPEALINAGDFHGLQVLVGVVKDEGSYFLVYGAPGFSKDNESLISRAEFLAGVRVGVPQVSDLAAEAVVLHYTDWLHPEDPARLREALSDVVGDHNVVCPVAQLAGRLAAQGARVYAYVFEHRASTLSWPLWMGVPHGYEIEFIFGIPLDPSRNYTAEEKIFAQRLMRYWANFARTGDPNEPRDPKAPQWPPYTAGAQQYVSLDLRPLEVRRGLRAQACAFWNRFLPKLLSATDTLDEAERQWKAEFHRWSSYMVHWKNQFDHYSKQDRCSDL

Usually IC50 stands for the point on the concentration scale where inhibition reaches its midpoint. As for `O=C(Oc1ccc(Oc2ccc(C(F)(F)F)cn2)cc1)N1CCc2ccccc2C1`, the 50% inhibitory concentration (IC50) at Acetylcholinesterase and against Cholinesterase was more than 50 µM throughout.
Consider `O=C(Oc1ccc(Oc2ncc(Cl)cc2Cl)cc1)N1CCCC1`, for which the IC50 against Acetylcholinesterase and against Cholinesterase was more than 50 µM throughout.
Regarding `O=C(Oc1ccc(Oc2ccc(C(F)(F)F)cn2)cc1)N1CCCCC1`, the IC50 against Acetylcholinesterase is more than 50 µM; against Cholinesterase, 8.2 µM.
On the same counts, the results for `Cc1ccccc1N(C)C(=O)Oc1ccc(Oc2ccc(C(F)(F)F)cn2)cc1` are more than 50 µM and more than 50 µM.
The matching figures for `CN(Cc1ccccc1)C(=O)Oc1ccc(Oc2ccc(C(F)(F)F)cn2)cc1`: more than 50 µM and more than 50 µM.
As usually defined, the Cmax is the maximum level reached in the sampled fluid or tissue. Usually bioavailability stands for the share of a dose that reaches the circulation, judged against a reference dose that is usually intravenous. Low readings indicate little systemic uptake, high ones much systemic uptake. As to `O=C(Oc1ccc(Oc2ccc(C(F)(F)F)cn2)cc1)N1CCOCC1`, the IC50 on Acetylcholinesterase and at Cholinesterase was more than 50 µM in each case. The concentration in series [1] peaked (Cmax) at 21 ng/mL. Besides, the bioavailability in series [2] is 12%.
As for `COc1ccc(N(C)C(=O)Oc2ccc(Oc3ccc(C(F)(F)F)cn3)cc2)cc1`, the concentration for half-maximal inhibition (IC50) on Acetylcholinesterase and against Cholinesterase was more than 50 µM each time.
On to `Cc1ccc(N(C)C(=O)Oc2ccc(Oc3ccc(C(F)(F)F)cn3)cc2)cc1`, for which the IC50 against Acetylcholinesterase and against Cholinesterase was more than 50 µM throughout.
As to `CN(C)C(=O)Oc1ccc(Oc2ncc(Cl)cc2Cl)cc1`, the IC50 at Acetylcholinesterase, at Hormone-sensitive lipase and against Cholinesterase was more than 50 µM in each case.
In the case of `CN(C(=O)Oc1ccc(Oc2ccc(C(F)(F)F)cn2)cc1)c1cccc(Cl)c1`, the 50% inhibitory concentration (IC50) against Acetylcholinesterase and against Cholinesterase was more than 50 µM in each case.
With `O=C(Oc1ccc(Oc2ncc(Cl)cc2Cl)cc1)N1CCOCC1`, the IC50 at Acetylcholinesterase and against Cholinesterase was more than 50 µM each time.
In the case of `Cc1cccc(N(C)C(=O)Oc2ccc(Oc3ccc(C(F)(F)F)cn3)cc2)c1`, the IC50 against Acetylcholinesterase and on Cholinesterase was more than 50 µM throughout.
Turning to `O=C(Oc1ccc(Oc2ccc(C(F)(F)F)cn2)cc1)N1CCCC1`, the IC50 at Acetylcholinesterase and against Cholinesterase was more than 50 µM throughout.
At Cholinesterase, `O=C(Oc1ccc(Oc2ccc(C(F)(F)F)cn2)cc1)N1CCC(Cc2ccccc2)CC1` came in with an IC50 of more than 50 µM.
For the molecule `CCCCNC(=O)Oc1ccc(Oc2ncc(Cl)cc2Cl)cc1`, the values for the half-maximal inhibitory concentration (IC50) against Acetylcholinesterase and at Cholinesterase were more than 50 µM and 19 µM, respectively.
For the molecule `CN(C(=O)Oc1ccc(Oc2ccc(C(F)(F)F)cn2)cc1)C1CCCCC1`, the IC50 at Acetylcholinesterase was more than 50 µM; on Hormone-sensitive lipase it was more than 5 µM; against Cholinesterase, more than 50 µM.
For the molecule `CN(C(=O)Oc1ccc(Oc2ccccc2)cc1)c1ccccc1`, the IC50 was more than 50 µM against Acetylcholinesterase, more than 5 µM at Hormone-sensitive lipase and more than 50 µM at Cholinesterase.
For `CN(C(=O)Oc1ccc(Oc2ncc(Cl)cc2Cl)cc1)c1ccccc1`, the IC50 against Acetylcholinesterase and at Cholinesterase was more than 50 µM in each case.
Turning to `CN(C(=O)Oc1ccc(Oc2ncc(C(F)(F)F)cc2Cl)cc1)c1ccccc1`, the IC50 against Acetylcholinesterase and at Cholinesterase was more than 50 µM throughout.
Turning to `CN(C(=O)Oc1ccc(Oc2ccc(C(F)(F)F)cn2)cc1)C(C)(C)C`, the IC50 was more than 50 µM at Acetylcholinesterase, more than 5 µM on Hormone-sensitive lipase and more than 50 µM at Cholinesterase.
As for `CC1CCN(C(=O)Oc2ccc(Oc3ccc(C(F)(F)F)cn3)cc2)CC1`, the IC50 against Acetylcholinesterase and against Cholinesterase was more than 50 µM each time.
With `CC(C)N(C)C(=O)Oc1ccc(Oc2ccc(C(F)(F)F)cn2)cc1`, the figures for the IC50 on Acetylcholinesterase, on Hormone-sensitive lipase and at Cholinesterase were more than 50 µM, more than 5 µM and more than 50 µM, respectively.
`CC1CCCN(C(=O)Oc2ccc(Oc3ccc(C(F)(F)F)cn3)cc2)C1` (stereo not drawn): the 50% inhibitory concentration (IC50) against Acetylcholinesterase and against Cholinesterase was more than 50 µM throughout.
`CN(C(=O)Oc1ccc(Oc2ccc(C(F)(F)F)cn2)cc1)c1ccc(Cl)cc1`: the IC50 against Acetylcholinesterase and at Cholinesterase was more than 50 µM each time.
With `O=C(Oc1ccc(Oc2ccc(C(F)(F)F)cn2)cc1)N1CCc2ccccc21`, the figures for the IC50 against Acetylcholinesterase, on Hormone-sensitive lipase and on Cholinesterase were more than 50 µM, more than 3 µM and more than 50 µM, respectively.
Consider `O=C(c1ccccc1)C1CCN(C(=O)Oc2ccc(Oc3ccc(C(F)(F)F)cn3)cc2)CC1`, for which the IC50 at Cholinesterase was more than 50 µM.
Consider `COc1ccccc1N(C)C(=O)Oc1ccc(Oc2ccc(C(F)(F)F)cn2)cc1`, for which the IC50 against Acetylcholinesterase and on Cholinesterase was more than 50 µM each time.
Turning to `CC1CCCCN1C(=O)Oc1ccc(Oc2ccc(C(F)(F)F)cn2)cc1` (stereo not drawn), the figures for the IC50 at Acetylcholinesterase, on Hormone-sensitive lipase and against Cholinesterase were more than 50 µM, more than 5 µM and more than 50 µM, respectively.
As for `CC1CN(C(=O)Oc2ccc(Oc3ccc(C(F)(F)F)cn3)cc2)CC(C)O1` (stereo not drawn), the IC50 against Acetylcholinesterase and against Cholinesterase was more than 50 µM throughout.
Take `CN(C(=O)Oc1ccc(Oc2ccc(Cl)cn2)cc1)c1ccccc1`: the IC50 at Acetylcholinesterase and on Cholinesterase was more than 50 µM each time.
Take `CN(C(=O)Oc1ccc(Oc2c(Cl)cncc2Cl)cc1)c1ccccc1`: the IC50 against Acetylcholinesterase and against Cholinesterase was more than 50 µM each time.
In the case of `CN(C(=O)Oc1ccc(Oc2ccc(C(F)(F)F)cn2)cc1)c1ccccc1`, the IC50 against Acetylcholinesterase and at Cholinesterase was more than 50 µM throughout. The bioavailability in series [3] was 16%. In addition, the clearance in series [4] turned out to be 61 mL/min/kg.
Regarding `CN(C(=O)Oc1ccc(Oc2ccc(C(F)(F)F)cn2)cc1)c1ccccc1Cl`, the IC50 against Acetylcholinesterase and against Cholinesterase was more than 50 µM in each case.
On to `O=C(Oc1ccc(Oc2ccc(C(F)(F)F)cn2)cc1)N1CCCc2ccc(C(F)(F)F)cc21`, for which the IC50 is more than 50 µM against Acetylcholinesterase, more than 5 µM at Hormone-sensitive lipase and more than 50 µM on Cholinesterase.
In the case of `CN(C(=O)Oc1ccc(Nc2ccc(C(F)(F)F)cn2)cc1)c1ccccc1`, the IC50 at Acetylcholinesterase and at Cholinesterase was more than 50 µM throughout.
For `O=C(Oc1ccc(Oc2ccc(C(F)(F)F)cn2)cc1)N1Cc2ccccc2C1`, the IC50 at Acetylcholinesterase and at Cholinesterase was more than 50 µM in each case.
`CCN(C(=O)Oc1ccc(Oc2ccc(C(F)(F)F)cn2)cc1)c1ccccc1`: the IC50 at Hormone-sensitive lipase is more than 5 µM.
